This is an account of results in ChEMBL document CHEMBL5338714, “Design, synthesis and biological evaluation of biphenyl-benzamides as potent FtsZ inhibitors” (Eur J Med Chem, 2022).

Values after ≈ are worked out from the molar mass of the structure shown.

The subject of data set [1] is Bacillus subtilis. Nature of the data set: Bactericidal activity against Bacillus subtilis ATCC9372 incubated for 24 hrs by broth microdilution method. Format: functional. The method in brief: (§1)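 MBC from the broth microdilution plates (MHB, 2-fold dilutions). After 24 h, 5 µL aliquots from clear wells were plated on LB agar and incubated aerobically 24 h at 37 °C, then colonies counted. MBC = lowest concentration with no colonies.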

The subject of another data set is Klebsiella pneumoniae. Briefly: Antibacterial activity against Klebsiella pneumoniae 14578 assessed as bacterial growth inhibition incubated for 18 hrs by CLSI based broth microdilution method. Format: functional. The method in brief:
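Broth microdilution to CLSI guidelines. Log-phase bacteria grown in Mueller Hinton broth, diluted, then exposed to 2-fold serial dilutions of compound (128 to 0.25 µg/mL or 2 to 0.004 µg/mL). Incubated aerobically 18 h at 37 °C. Growth read as OD600. MIC = lowest concentration giving ≥90% growth inhibition. Three independent assays.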
In general terms: Broth dilution looks for growth in wells or tubes with falling amounts of substance.

Data set [2] concerns Staphylococcus aureus. Nature of the data set: Bactericidal activity against Staphylococcus aureus ATCC25923 incubated for 24 hrs by broth microdilution method. Type of data set: functional. An outline of the steps: as §1
Data set [3] relates to Bacillus subtilis. Briefly: Antibacterial activity against Bacillus subtilis ATCC9372 assessed as bacterial growth inhibition incubated for 18 hrs by CLSI based broth microdilution method. Type of data set: functional. An outline of the steps:
(§2)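 CLSI broth microdilution. Log-phase bacteria in Mueller Hinton broth added to 2-fold serial dilutions spanning 128 to 0.25 or 2 to 0.004 µg/mL. Incubated aerobically for 18 h at 37 °C, then OD600 read. MIC is the lowest concentration giving ≥90% growth inhibition; three independent assays.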

Data set [4] relates to Staphylococcus aureus. Nature of the data set: Antibacterial activity against Staphylococcus aureus ATCC25923 assessed as bacterial growth inhibition incubated for 18 hrs by CLSI based broth microdilution method. Format: functional. The method in brief:
as §2

For data set [5], the system named is Staphylococcus aureus. Briefly: Antibacterial activity against Staphylococcus aureus ATCC29213 assessed as bacterial growth inhibition incubated for 18 hrs by CLSI based broth microdilution method. Type of data set: functional. An outline of the steps: as §2
Data set [6] has as its system Staphylococcus aureus. Briefly: Induction of resistance in Staphylococcus aureus ATCC29213 assessed as fold increase in MIC at 0.5 times MIC after 18 passages incubated for 24 hrs by resistance development assay. Type of data set: functional. The method in brief: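 Serial passage of S. aureus ATCC29213. Initial MIC was found by broth microdilution. Bacteria from the 0.5 × MIC tubes (duplicate) were diluted to about 5 × 10^5 CFU/mL and re-exposed to compound for 24 h at 35 °C, then fold increase in MIC was determined. Repeated for 18 passages, with norfloxacin as comparator.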

In data set [7] the test system is Bacillus subtilis. Nature of the data set: Antibacterial activity against Bacillus subtilis 618 assessed as bacterial growth inhibition incubated for 18 hrs by CLSI based broth microdilution method. Format: functional. An outline of the steps:
as §2

Data set [8] has as its system Bacillus subtilis. Briefly: Antibacterial activity against Bacillus subtilis BS01 assessed as bacterial growth inhibition incubated for 18 hrs by CLSI based broth microdilution method. Type of data set: functional. The method in brief: as §2
For data set [9], the system named is Bacillus subtilis. Briefly: Antibacterial activity against Bacillus subtilis MG27 assessed as bacterial growth inhibition incubated for 18 hrs by CLSI based broth microdilution method. Type of data set: functional. The method in brief: as §2
Data set [10] is described as follows: Selectivity index, ratio of CC50 for African green monkey Vero cells to MIC for Bacillus subtilis ATCC9372. Type of data set: toxicity, cell-based. To be noted: read-out: Selectivity Index. The method in brief:
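CC50 in Vero cells (72 h Alamar blue) divided by broth microdilution MIC against B. subtilis ATCC9372.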

A short description of data set [11]: Cytotoxicity against African green monkey Vero cells assessed as reduction in cell viability incubated for 72 hrs by alamar blue staining based assay. Format: toxicity. To be noted: chlorocebus sabaeus. An outline of the steps:
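Vero cells seeded at about 2 × 10^3 per well, 37 °C, 5% CO2. Compound added after 24 h and incubated 72 h. AlamarBlue (1:10 v/v) then added for 3 h in the dark, read at Ex/Em 560/590 nm. CC50 is the lowest concentration causing 50% loss of viability.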

For orientation: MBC means the lowest tested concentration that kills the bacteria rather than only halting them. The MIC is the least concentration at which growth counts as inhibited. As for `CN[C@H](CC(C)C)C(=O)N[C@H]1C(=O)N[C@@H](CC(N)=O)C(=O)N[C@H]2C(=O)N[C@H]3C(=O)N[C@H](C(=O)N[C@H](C(=O)O)c4cc(O)cc(O)c4-c4cc3ccc4O)[C@H](O)c3ccc(c(Cl)c3)Oc3cc2cc(c3O[C@@H]2O[C@H](CO)[C@@H](O)[C@H](O)[C@H]2O[C@H]2C[C@](C)(N)[C@H](O)[C@H](C)O2)Oc2ccc(cc2Cl)[C@H]1O` [VANCOMYCIN], the MBC in the data set with Bacillus subtilis [1] worked out at 1 µg/mL (≈ 0.69 µM); against Staphylococcus aureus [2] it was 0.5 µg/mL (≈ 0.345 µM). In addition, the MIC with Klebsiella pneumoniae is > 128 µg/mL; in the data set on Bacillus subtilis [3], 1 µg/mL (≈ 0.69 µM).
Regarding `NC(=O)c1c(F)ccc(OCc2cccc(-c3ccc(F)cc3)c2)c1F`, the MIC stood at 1 µg/mL (≈ 2.8 µM) in the data set with Staphylococcus aureus [4], 0.125 µg/mL (≈ 0.35 µM) in the data set with Bacillus subtilis [3] and 2 µg/mL (≈ 5.6 µM) in the data set on Staphylococcus aureus [5].
With `CCn1cc(C(=O)O)c(=O)c2cc(F)c(N3CCNCC3)cc21` [NORFLOXACIN], the “fold change (FC)” value with Staphylococcus aureus [6] was 128.
For the molecule `NC(=O)c1c(F)ccc(OCc2cccc(-c3ccc(C(F)(F)F)cc3Cl)c2)c1F`, the MIC was found to be 0.063 µg/mL (≈ 0.143 µM) in the data set with Bacillus subtilis [7]; 0.031 µg/mL (≈ 0.0702 µM) in the data set on Bacillus subtilis [8]; 0.25 µg/mL (≈ 0.566 µM) in the data set with Staphylococcus aureus [4]; 0.031 µg/mL (≈ 0.0702 µM) with Bacillus subtilis [3]; 0.25 µg/mL (≈ 0.566 µM) in the data set with Staphylococcus aureus [5]; 0.063 µg/mL (≈ 0.143 µM) with Bacillus subtilis [9].
Turning to `CCCc1ccc(-c2cccc(COc3ccc(F)c(C(N)=O)c3F)c2)cc1`, the results for the MIC with Staphylococcus aureus [4], in the data set with Bacillus subtilis [3] and in the data set on Staphylococcus aureus [5] were 1 µg/mL (≈ 2.62 µM), 0.125 µg/mL (≈ 0.328 µM) and 1 µg/mL (≈ 2.62 µM), respectively.
Take `Cc1ccc(-c2cccc(COc3ccc(F)c(C(N)=O)c3F)c2)cc1`: the MIC in the data set on Staphylococcus aureus [4] was 0.5 µg/mL (≈ 1.41 µM); with Bacillus subtilis [3], 0.125 µg/mL (≈ 0.354 µM); in the data set on Staphylococcus aureus [5], 0.5 µg/mL (≈ 1.41 µM).
Consider `CCCCc1ccc(-c2cccc(COc3ccc(F)c(C(N)=O)c3F)c2)cc1`, for which the MIC amounted to 0.5 µg/mL (≈ 1.26 µM) with Staphylococcus aureus [4], 0.125 µg/mL (≈ 0.316 µM) in the data set on Bacillus subtilis [3] and 1 µg/mL (≈ 2.53 µM) in the data set with Staphylococcus aureus [5].
The corresponding values for `NC(=O)c1c(F)ccc(OCc2cccc(-c3ccc(C(F)(F)F)c(Cl)c3)c2)c1F` are > 128 µg/mL, > 128 µg/mL and > 128 µg/mL.
The corresponding values for `NC(=O)c1c(F)ccc(OCc2nc3cc(Cl)cnc3s2)c1F` are 1 µg/mL (≈ 2.81 µM), 0.5 µg/mL (≈ 1.41 µM) and 1 µg/mL (≈ 2.81 µM).
The corresponding values for `N#Cc1ccc(-c2cccc(COc3ccc(F)c(C(N)=O)c3F)c2)cc1` are > 128 µg/mL, > 128 µg/mL and > 128 µg/mL.
Take `Cc1cc(Cl)ccc1-c1cccc(C(CO)Oc2ccc(F)c(C(N)=O)c2F)c1` (stereo not drawn): the figures for the MIC with Staphylococcus aureus [4], with Bacillus subtilis [3] and in the data set with Staphylococcus aureus [5] were 1 µg/mL (≈ 2.39 µM), 0.125 µg/mL (≈ 0.299 µM) and 1 µg/mL (≈ 2.39 µM), respectively.
Turning to `NC(=O)c1c(F)ccc(OCc2cccc(-c3ccc(C(F)(F)F)cc3C(F)(F)F)c2)c1F`, the MIC with Staphylococcus aureus [4] worked out at 0.5 µg/mL (≈ 1.05 µM); in the data set with Bacillus subtilis [3], 0.125 µg/mL (≈ 0.263 µM); in the data set on Staphylococcus aureus [5], 0.5 µg/mL (≈ 1.05 µM).
As to `NC(=O)c1c(F)ccc(OC(CO)c2cccc(-c3ccc(C(F)(F)F)cc3)c2)c1F` (stereo not drawn), the results for the MIC in the data set with Staphylococcus aureus [4], in the data set on Bacillus subtilis [3] and in the data set on Staphylococcus aureus [5] were 4 µg/mL (≈ 9.15 µM), 0.5 µg/mL (≈ 1.14 µM) and 8 µg/mL (≈ 18.3 µM), respectively.
Consider `NC(=O)c1c(F)ccc(OCc2ccccc2)c1F`, for which the MIC came to 32 µg/mL (≈ 122 µM) in the data set with Staphylococcus aureus [4], 16 µg/mL (≈ 60.8 µM) in the data set with Bacillus subtilis [3] and 64 µg/mL (≈ 243 µM) with Staphylococcus aureus [5].
By CC50 is commonly meant the concentration that lowers cell viability or growth by half. In the case of `Cc1cc(C(F)(F)F)ccc1-c1cccc(COc2ccc(F)c(C(N)=O)c2F)c1`, the MIC in the data set on Bacillus subtilis [7] came to 0.031 µg/mL (≈ 0.0736 µM); in the data set with Bacillus subtilis [8], 0.016 µg/mL (≈ 0.038 µM); in the data set on Staphylococcus aureus [4] it was 0.25 µg/mL (≈ 0.593 µM); in the data set with Bacillus subtilis [3], 0.031 µg/mL (≈ 0.0736 µM); in the data set with Staphylococcus aureus [5], 0.25 µg/mL (≈ 0.593 µM); in the data set on Bacillus subtilis [9] it was 0.063 µg/mL (≈ 0.15 µM). Also, the selectivity ratio in data set [10] is > 1250. In [11], the CC50 at 72 h is > 20 µg/mL.
Take `CCCCCc1ccc(-c2cccc(COc3ccc(F)c(C(N)=O)c3F)c2)cc1`: the values for the MIC in the data set with Staphylococcus aureus [4], in the data set on Bacillus subtilis [3] and in the data set with Staphylococcus aureus [5] were > 128 µg/mL, 0.125 µg/mL (≈ 0.305 µM) and > 128 µg/mL, respectively.
With `NC(=O)c1c(F)ccc(OCc2cccc(-c3ccccc3)c2)c1F`, the MIC was 2 µg/mL (≈ 5.89 µM) with Staphylococcus aureus [4], 0.5 µg/mL (≈ 1.47 µM) in the data set on Bacillus subtilis [3] and 2 µg/mL (≈ 5.89 µM) in the data set with Staphylococcus aureus [5].
